Consider one compound from paper PMC3981972 (Molecular cancer therapeutics, 2014).

Data set [1] can be described thus: Mouse plasma clearance of fluorescent probes after intravenous injection. It is filed as in vivo. Conditions: 75 nmol i.v., biexponential fit. The method, boiled down:
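Nude mice (6–8 weeks) with HT-1080 tumours in dorsal skin window chambers, under 1–2% isoflurane. Vessels labelled with Angiosense-750 or Pacific Blue–dextran. 75 nmol probe in 1:1 dimethylacetamide:solutol plus PBS, sonicated, given by tail-vein catheter during time-lapse intravital imaging (scans every 10 s). Plasma signal taken from intravascular regions of interest and fitted to biexponential decay.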

The subject of data set [2] is tumor blood vessels of HT-1080 xenografts. To be noted: previous observations; cited from earlier work.
A short description of data set [3]: Plasma protein binding by rapid equilibrium dialysis. It counts as in vitro ADME. To be noted: 10 μM in mouse serum, 37°C, 4 hours. The method, boiled down: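 Probe equilibrated in mouse serum against PBS on a shaker. Both compartments then adjusted with plasma or PBS to a 50:50 PBS:plasma final matrix to even out fluorescence effects. Fluorescence read on a plate reader to give the bound fraction.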

The test system of a further data set is HT1080 cells. The experiment in a line: Live cell imaging of subcellular uptake and wash-out kinetics. It is filed as cell-based. A digest of the protocol:
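HT1080 cells grown in DMEM with non-essential amino acids, 10% FBS and 1% penicillin-streptomycin, then imaged live in glass coverslip-bottom dishes on an inverted deconvolution microscope (40x objective, 37°C, 5% CO2). Prewarmed fluorescent probe was added to 1 μM, with images every second. Cells were then washed twice into drug-free medium. Nuclear and nucleolar regions of interest were fitted to uptake and clearance curves.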

Consider `Cc1cc(C)n2c1C=C1C=CC(CCC(=O)N3CCN(C(=O)c4cc(Cc5n[nH]c(=O)c6ccccc56)ccc4F)CC3)=[N+]1[B-]2(F)F` [olaparib-BODIPY FL], for which, in data set [1], the “Mouse plasma clearance t1/2,alpha” value came out at 5.16 min and the “Mouse plasma clearance t1/2,beta” value was 85.7 min. Also, in data set [1] (read-out: Mouse plasma clearance C0), the C0 is 7 µM. Also, the “Vascular permeability in tumor vessels versus mouse ear vessels” value in data set [2] is “the same in tumor vessels and mouse ear vessels”. The “Mouse plasma protein binding” value in data set [3] is given as 99.23% (+/− 0.11%). For the same compound, the “Washing time to remove non-specific ER staining” value with HT1080 cells (HT1080 cells after 1 μM incubation, washed with fresh media) is given as “Within five minutes”. The compound further registered a Cellular uptake half-life with HT1080 cells (HT1080 cells, 1 μM) of 1.18 min.
